Here are results for eleven compounds from ChEMBL document CHEMBL4138281, “Anti-Staphylococcal Calopins from Fruiting Bodies of Caloboletus radicans” (2018).

In general, MIC refers to the least concentration at which growth counts as inhibited. A high value points to a less susceptible organism.

Values after ≈ are worked out from the molar mass of the structure shown. Active and inactive are the calls of the source. The rule behind the calls is not given here.

Assay [1] has as its system Enterococcus faecalis. Put plainly: Antimicrobial activity against Enterococcus faecalis FF11 at 40 ug/disk after 2 days by disc diffusion method. The assay is classed as functional, organism-based. The procedure, abridged: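 Bacterial suspension (1 × 10^5 CFU/mL) spread on Mueller–Hinton agar. Paper disks (8 mm) carried 40 μL of a 1000 μg/mL acetone solution, dried, and were placed on the plate. Incubated 2 days at 37 °C; halo diameter measured; mean ± standard error of three replications; azithromycin positive control.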
In general terms: In agar diffusion tests the substance spreads into inoculated agar from a disc or well.

Assay [2] has as its system Staphylococcus aureus. Put plainly: Antimicrobial activity against methicillin-resistant Staphylococcus aureus EMRSA-15 after 18 hrs by MTT based broth dilution assay. The assay is classed as functional. The note with it: EMRSA-15, 18 h. In a few lines:
(§1)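 Strains grown 24 h at 37 °C on nutrient agar. Inoculum of 5 × 10^5 CFU set in 0.9% saline against a 0.5 McFarland standard. Compounds serially diluted 0.5–256 μg/mL in Mueller–Hinton broth, inoculated and incubated 18 h at 37 °C; DMSO control; norfloxacin positive control. MTT (5 mg/mL methanolic) added for 20 min; MIC is the lowest concentration with no growth (no yellow-to-blue change); at least three independent determinations.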
On the technique in general: Dilution methods test growth across graded concentrations, often in twofold steps.

In assay [3] the test system is Staphylococcus aureus. Nature of the assay: Antimicrobial activity against tetracycline/methicillin-resistant Staphylococcus aureus XU212 after 18 hrs by MTT based broth dilution assay. It counts as functional. The note with it: XU212, 18 h. In a few lines:
as §1

Assay [4] deals with Staphylococcus aureus. Put plainly: Antimicrobial activity against […] Staphylococcus aureus ATCC 25923 after 18 hrs by MTT based broth dilution assay. The note with it: ATCC 25923, 18 h. It counts as functional. The procedure, abridged:
as §1

A further assay relates to Pyricularia oryzae. Nature of the assay: Antimicrobial activity against Magnaporthe oryzae Triticum pathotype at 40 ug/disk after 5 days by disc diffusion method. It counts as functional, organism-based. The procedure, abridged:
(§2)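 Fungi pre-grown on 10% V8 agar at 25 °C in the dark. A 4 mm mycelial agar block was centred on a 9 cm PDA plate. Paper disks (8 mm) carried 40 μL of a 1000 μg/mL acetone stock, dried, and were set 4 mm from the block. Plates incubated 5 days at 25 °C in the dark; inhibition zone measured in mm; triplicate.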

For a further assay, the system named is PC-3. Put plainly: Cytotoxicity against human PC3 cells at 100 uM after 72 hrs by SRB assay. The assay is classed as functional, cell-based. In a few lines:
(§3)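 SRB assay. Cells kept in DMEM with 10% FBS and 1% penicillin–streptomycin at 37 °C, 5% CO2. Seeded at 5 × 10^4 cells/mL, adapted overnight, then exposed to compounds for 72 h. Cells fixed with 10% TCA (30 min, 4 °C), stained with SRB for 30 min, washed with 1% acetic acid, OD read at 540 nm. Paclitaxel positive control; 0.05% DMSO negative control; triplicate.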

The test system of another assay is HepG2. Nature of the assay: Cytotoxicity against human HepG2 cells at 100 uM after 72 hrs by SRB assay. The assay is classed as functional, cell-based. In a few lines:
as §3
(Sulforhodamine B stains cellular protein and so reports cell mass.)

For assay [5], the system named is Staphylococcus aureus. Put plainly: Antimicrobial activity against […] Staphylococcus aureus SA1199B after 18 hrs by MTT based broth dilution assay. It counts as functional. The procedure, abridged:
as §1

Assay [6] deals with Colletotrichum gloeosporioides. Nature of the assay: Antimicrobial activity against Colletotrichum gloeosporioides at 40 ug/disk after 5 days by disc diffusion method. It counts as functional, organism-based. The procedure, abridged: as §2
Assay [7] concerns Enterococcus faecalis. Put plainly: Antimicrobial activity against Enterococcus faecalis F1B1 assessed as zone of inhibition at 40 ug/disk after 2 days by disc diffusion method. The note with it: F1B1, 48 h, read-out: DIZ. It counts as functional. The procedure, abridged:
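Disk diffusion on Mueller-Hinton agar spread with bacterial suspension (1 × 10^5 CFU/mL). 40 μL of a 1000 μg/mL acetone solution loaded on an 8 mm paper disk and dried before placement. Incubated 2 days at 37 °C, then diameter of the bacteria-free halo measured. Mean ± standard error of three replicates; azithromycin positive control.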

For the compound `C[C@@H]1COC(=O)[C@H]2O[C@@](C)(O)[C@@]3(CC=C(CO)C(=O)[C@H]3O)[C@@H]12`, the outcome (in the assay with Enterococcus faecalis [1]; in the assay with Pyricularia oryzae; in the assay on PC-3; in the assay on HepG2; in assay [6]) was inactive. Besides, the MIC with Staphylococcus aureus [2] stood at 128 mg/L (≈ 410 µM); against Staphylococcus aureus [3], 64 mg/L (≈ 205 µM); in the assay with Staphylococcus aureus [4] it was 64 mg/L (≈ 205 µM); against Staphylococcus aureus [5] it was 128 mg/L (≈ 410 µM).

Take `CC1=CC[C@]2([C@H]3[C@H](C)COC(=O)[C@H]3O[C@@]2(C)O)[C@H](O)C1=O`: the result (with Enterococcus faecalis [1]; in the assay on Pyricularia oryzae; in the assay on PC-3; in the assay on HepG2; in assay [6]) was inactive. Besides, the zone of inhibition at 40 µg/disc in the assay on Enterococcus faecalis [7] stood at 7.1 mm. Moreover, the minimum inhibitory concentration (MIC) in the assay on Staphylococcus aureus [2] was determined as 64 mg/L (≈ 216 µM); with Staphylococcus aureus [4], 32 mg/L (≈ 108 µM); in the assay on Staphylococcus aureus [5], 64 mg/L (≈ 216 µM).

Consider `CC(=O)O[C@@H]1[C@@H](O)C(C)=CC[C@]12[C@H]1[C@H](C)COC(=O)[C@H]1O[C@@]2(C)O`, for which the result (with Enterococcus faecalis [1]; in the assay with Pyricularia oryzae; in the assay with PC-3; in the assay on HepG2; in [6]) was inactive. Moreover, the MIC stood at 32 mg/L (≈ 94 µM) in the assay on Staphylococcus aureus [2], 32 mg/L (≈ 94 µM) in the assay on Staphylococcus aureus [3], 16 mg/L (≈ 47 µM) in the assay on Staphylococcus aureus [4] and 16 mg/L (≈ 47 µM) against Staphylococcus aureus [5].

In the case of `CCn1cc(C(=O)O)c(=O)c2cc(F)c(N3CCNCC3)cc21` [NORFLOXACIN], the MIC in the assay with Staphylococcus aureus [2] came out at 32 mg/L (≈ 100 µM); in the assay with Staphylococcus aureus [3], 32 mg/L (≈ 100 µM); with Staphylococcus aureus [4], 32 mg/L (≈ 100 µM); against Staphylococcus aureus [5] it was 64 mg/L (≈ 200 µM).

As for `CC(=O)O[C@@H]1[C@@H](OC(C)=O)C(C)=CC[C@]12[C@H]1[C@H](C)COC(=O)[C@H]1O[C@@]2(C)O`, the result (with Enterococcus faecalis [1]; in the assay with Pyricularia oryzae; in the assay with PC-3; in the assay with HepG2; in assay [6]) was inactive. For the same compound, in the assay with Enterococcus faecalis [7], the zone of inhibition at 40 µg/disc came to 5.5 mm. Also, the MIC in the assay with Staphylococcus aureus [3] and with Staphylococcus aureus [5] was 64 mg/L (≈ 167 µM) in each case.

For the compound `CC(=O)O[C@@H]1C(=O)OC[C@@H](C)[C@@H]1c1ccc(C)c(O)c1O`, the result (in the assay with Enterococcus faecalis [1]; in the assay with Pyricularia oryzae; in the assay on PC-3; in the assay with HepG2; in assay [6]) was inactive. Further, the zone of inhibition at 40 µg/disc in the assay with Enterococcus faecalis [7] came to 9.5 mm. Besides, the minimum inhibitory concentration (MIC) against Staphylococcus aureus [2] amounted to 64 mg/L (≈ 217 µM); in the assay on Staphylococcus aureus [3], 64 mg/L (≈ 217 µM); against Staphylococcus aureus [5], 128 mg/L (≈ 435 µM).

For the compound `COCC1=CC[C@]2([C@H]3[C@H](C)COC(=O)[C@H]3O[C@@]2(C)OC)[C@H](O)C1=O`, the outcome (with Enterococcus faecalis [1]; with Pyricularia oryzae; in the assay on PC-3; with HepG2; in assay [6]) was inactive. In addition, the zone of inhibition at 40 µg/disc with Enterococcus faecalis [7] was determined as 5.5 mm. The MIC came out at 256 mg/L (≈ 752 µM) with Staphylococcus aureus [2], 128 mg/L (≈ 376 µM) with Staphylococcus aureus [3], 128 mg/L (≈ 376 µM) with Staphylococcus aureus [4] and 256 mg/L (≈ 752 µM) in the assay on Staphylococcus aureus [5].

Consider `CC1=CC[C@]2([C@H]3[C@H](C)COC(=O)[C@H]3O[C@@]2(C)O)[C@@H](O)[C@H]1O`, for which the outcome (in the assay on Enterococcus faecalis [1]; with Pyricularia oryzae; in the assay on PC-3; with HepG2; in assay [6]) was inactive. The results for the MIC in the assay on Staphylococcus aureus [2], in the assay with Staphylococcus aureus [4] and against Staphylococcus aureus [5] were 64 mg/L (≈ 215 µM), 32 mg/L (≈ 107 µM) and 64 mg/L (≈ 215 µM), respectively.

Consider `Cc1ccc([C@H]2[C@H](C)COC(=O)[C@H]2O)c(O)c1O`, for which the result (in the assay on Enterococcus faecalis [1]; in the assay on Pyricularia oryzae; in the assay with PC-3; in the assay with HepG2; in assay [6]) was inactive. In addition, in the assay with Enterococcus faecalis [7], the zone of inhibition at 40 µg/disc amounted to 5.6 mm. In addition, the minimum inhibitory concentration (MIC) against Staphylococcus aureus [2] stood at 128 mg/L (≈ 507 µM); in the assay on Staphylococcus aureus [3] it was 128 mg/L (≈ 507 µM); in the assay with Staphylococcus aureus [4], 64 mg/L (≈ 254 µM); with Staphylococcus aureus [5], 128 mg/L (≈ 507 µM).

For `COCC1=CC[C@]2([C@H]3[C@H](C)COC(=O)[C@H]3O[C@@]2(C)O)[C@H](O)C1=O`, the outcome (in the assay on Enterococcus faecalis [1]; in the assay on Pyricularia oryzae; in the assay on PC-3; in the assay with HepG2; in [6]) was inactive. Besides, the MIC came to 128 mg/L (≈ 392 µM) against Staphylococcus aureus [2], 128 mg/L (≈ 392 µM) in the assay with Staphylococcus aureus [3], 64 mg/L (≈ 196 µM) in the assay on Staphylococcus aureus [4] and 64 mg/L (≈ 196 µM) in the assay on Staphylococcus aureus [5].

On to `CC1C(=O)[C@@H](O)[C@@]23C[C@H]1O[C@]2(O)O[C@@H]1C(=O)OC[C@@H](C)[C@@H]13` (some centres undefined), for which the outcome (in the assay on Enterococcus faecalis [1]; in the assay on Pyricularia oryzae; in the assay on PC-3; with HepG2; in assay [6]) was inactive. Besides, the MIC in the assay with Staphylococcus aureus [2] amounted to 64 mg/L (≈ 215 µM); in the assay with Staphylococcus aureus [3], 64 mg/L (≈ 215 µM); against Staphylococcus aureus [4], 64 mg/L (≈ 215 µM); in the assay with Staphylococcus aureus [5], 128 mg/L (≈ 429 µM).
